Data set [1] addresses Peroxisome proliferator-activated receptor alpha (Homo sapiens) (UniProt Q07869). Briefly: Transactivation of human GAL4-fused PPARalpha ligand binding domain expressed in […] cells at 10 uM after 12 to 14 hrs by dual-glo luciferase reporter gene assay. The data set is classed as cell-based. A digest of the protocol:
(§1)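 HEK293T cells in DMEM/10% FCS, Opti-MEM before Lipofectamine LTX transfection with pFR-Luc reporter, pRL-SV40 and pFA-CMV GAL4–LBD plasmid. 5 h later compound in 0.1% DMSO, Opti-MEM, overnight (12−14 h). Dual luciferase; firefly/renilla ×1000 = RLU, fold over DMSO control; triplicates, ≥3 independent repeats.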

The target in data set [2] is Oxysterols receptor LXR-beta (Homo sapiens) (UniProt P55055). The data set is described as follows: Transactivation of human GAL4-fused LXRbeta ligand binding domain expressed in […] cells at 10 uM after 12 to 14 hrs by dual-glo luciferase reporter gene assay. The data set is classed as cell-based. A digest of the protocol: as §1
Sequence of Oxysterols receptor LXR-beta (Homo sapiens) (P55055 whole entry, the tested form may be a part): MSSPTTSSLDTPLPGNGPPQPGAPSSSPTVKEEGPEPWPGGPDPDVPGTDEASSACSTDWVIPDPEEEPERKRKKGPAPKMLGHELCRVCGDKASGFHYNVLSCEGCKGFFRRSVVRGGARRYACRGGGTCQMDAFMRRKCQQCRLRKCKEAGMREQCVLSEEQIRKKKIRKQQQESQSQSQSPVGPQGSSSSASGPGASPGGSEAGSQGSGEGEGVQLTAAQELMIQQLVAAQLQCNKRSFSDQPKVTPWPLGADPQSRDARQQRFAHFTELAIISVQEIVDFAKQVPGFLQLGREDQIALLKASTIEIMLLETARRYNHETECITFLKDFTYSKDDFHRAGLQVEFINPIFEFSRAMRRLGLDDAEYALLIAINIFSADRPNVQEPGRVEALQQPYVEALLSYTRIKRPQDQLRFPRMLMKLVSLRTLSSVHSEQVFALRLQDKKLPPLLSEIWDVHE
A general note: Reporter assays use an easily measured gene product as a stand-in for the process of interest.

The target in data set [3] is T1, Bile acid receptor (Homo sapiens) (UniProt Q96RI1).
T1 sequence (whole entry): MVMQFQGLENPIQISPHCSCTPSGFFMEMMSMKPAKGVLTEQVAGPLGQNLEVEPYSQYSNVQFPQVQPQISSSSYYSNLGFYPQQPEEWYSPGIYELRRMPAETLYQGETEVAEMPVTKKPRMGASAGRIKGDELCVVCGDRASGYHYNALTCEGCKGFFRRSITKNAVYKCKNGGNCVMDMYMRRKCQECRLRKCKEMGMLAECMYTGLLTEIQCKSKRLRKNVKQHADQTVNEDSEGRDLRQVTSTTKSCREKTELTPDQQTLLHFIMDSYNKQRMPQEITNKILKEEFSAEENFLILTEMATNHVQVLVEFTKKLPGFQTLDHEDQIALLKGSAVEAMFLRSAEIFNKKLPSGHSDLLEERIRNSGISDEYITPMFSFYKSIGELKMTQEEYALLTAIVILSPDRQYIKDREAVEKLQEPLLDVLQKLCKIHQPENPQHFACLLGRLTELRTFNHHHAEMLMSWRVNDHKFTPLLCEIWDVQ
The data set is described as follows: Transactivation of FXR in human HepG2 cells assessed as SREBP1c mRNA expression at 1 uM after 8 to 16 hrs by SYBR green based qRT-PCR analysis relative to DMSO control. The data set is classed as cell-based. A digest of the protocol:
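HepG2 cells incubated with test compound (0.1 and 1 μM) or 0.1% DMSO for 8 or 16 h, washed in cold PBS, RNA extracted; target mRNA by SYBR Green qRT-PCR, duplicate samples, ≥4 independent experiments; comparative ΔΔCt with GAPDH reference, vehicle set as 100%.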
In general terms: In qPCR the cycle at which signal appears reflects the starting amount.

Data set [4] concerns the target T2, Bifunctional epoxide hydrolase 2 (Homo sapiens) (UniProt P34913).
T2 sequence (whole entry): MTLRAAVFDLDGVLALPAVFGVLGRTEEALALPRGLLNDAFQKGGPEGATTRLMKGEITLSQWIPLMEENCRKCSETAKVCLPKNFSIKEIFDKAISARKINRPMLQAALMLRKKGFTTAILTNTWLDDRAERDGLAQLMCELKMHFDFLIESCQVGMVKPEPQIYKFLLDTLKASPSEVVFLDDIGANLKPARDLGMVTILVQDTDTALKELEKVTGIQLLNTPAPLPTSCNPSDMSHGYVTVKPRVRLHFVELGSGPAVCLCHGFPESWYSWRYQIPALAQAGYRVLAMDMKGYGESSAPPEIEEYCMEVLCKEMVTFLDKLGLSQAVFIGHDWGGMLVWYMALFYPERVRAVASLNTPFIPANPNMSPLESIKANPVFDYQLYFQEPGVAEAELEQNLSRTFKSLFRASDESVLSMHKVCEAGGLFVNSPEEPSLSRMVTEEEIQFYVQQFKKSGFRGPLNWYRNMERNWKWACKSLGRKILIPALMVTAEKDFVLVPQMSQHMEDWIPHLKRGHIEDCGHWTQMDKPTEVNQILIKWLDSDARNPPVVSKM
The data set is described as follows: Inhibition of sEH in human HepG2 cells assessed as NF-kappaB mRNA expression at 1 uM after 8 to 16 hrs by SYBR green based qRT-PCR analysis relative to DMSO control. The data set is classed as cell-based. A digest of the protocol:
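HepG2 cells treated with compound or 0.1% DMSO vehicle; NF-κB mRNA quantified by SYBR Green qRT-PCR, comparative ΔΔCt with GAPDH reference; expressed as % of vehicle (100%).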

A further data set relates to Mus musculus. The data set is described as follows: In vivo activation of FXR in C57BL/6JRj mouse liver assessed as CYP7A1 mRNA expression at 10 mg/kg, po measured up to 480 mins post dose by qRT-PCR analysis relative to control. The note with it: 8 h. The class given is ADME, organism-based. The procedure, abridged:
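Male C57BL/6JRj mice (23−26 g), single oral 10 mg/kg in water with 1% HPMC/Tween 80 (99:1); vehicle group n = 3, treated n = 6. Livers taken 8 h postdose, snap-frozen; cells pressed through 40 μm strainer, total RNA extracted, qRT-PCR with ΔΔCt, % of vehicle.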

In data set [5] the target is T3, Peroxisome proliferator-activated receptor gamma (Homo sapiens) (UniProt P37231).
T3 sequence (whole entry): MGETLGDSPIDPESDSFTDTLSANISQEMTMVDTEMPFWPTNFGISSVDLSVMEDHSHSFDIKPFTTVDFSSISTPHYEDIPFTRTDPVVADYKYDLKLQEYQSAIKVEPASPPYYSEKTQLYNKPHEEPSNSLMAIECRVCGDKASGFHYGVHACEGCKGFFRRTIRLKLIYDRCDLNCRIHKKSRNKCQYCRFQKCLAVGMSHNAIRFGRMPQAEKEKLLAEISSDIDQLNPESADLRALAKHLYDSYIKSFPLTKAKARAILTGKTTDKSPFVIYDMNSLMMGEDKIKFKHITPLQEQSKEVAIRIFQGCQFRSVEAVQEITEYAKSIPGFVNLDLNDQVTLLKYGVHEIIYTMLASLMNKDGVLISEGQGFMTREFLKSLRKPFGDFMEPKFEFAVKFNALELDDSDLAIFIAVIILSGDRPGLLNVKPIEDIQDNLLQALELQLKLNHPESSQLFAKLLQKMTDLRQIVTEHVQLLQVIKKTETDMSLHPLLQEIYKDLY
Briefly: Transactivation of PPARgamma in human HepG2 cells assessed as FAM3A mRNA expression at 10 uM after 8 to 16 hrs by SYBR green based qRT-PCR analysis relative to DMSO control. The class given is cell-based. The procedure, abridged: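 HepG2 cells treated 8 or 16 h with compound or 0.1% DMSO, washed in cold PBS, RNA extracted; SYBR Green qRT-PCR in duplicate, ≥4 independent experiments (n = 3 for CD36/FAM3A). ΔΔCt method with GAPDH reference; expression as % of vehicle (100%). Pioglitazone 1 μM used as positive control for the PPARγ genes.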

Another data set has as its system Liver. The data set is described as follows: Drug metabolism in Sprague-Dawley rat liver microsomes assessed as 4-tert-butyl-N-(2-chloro-4-(methylsulfonamido)benzyl)-2-hydroxybenzamide formation at 10 uM preincubated with NADPH regenerating system for 5 mins followed by addition of liver microsomes by LC-MS/MS method. The class given is ADME, microsome. For orientation: Microsomes from liver hold many membrane-bound enzymes, among them those of drug oxidation.

From ChEMBL document CHEMBL4017509, “A Dual Modulator of Farnesoid X Receptor and Soluble Epoxide Hydrolase To Counter Nonalcoholic Steatohepatitis” (J Med Chem, 2017) come the findings set out here.

Active and inactive are the calls of the source. No cut-off for these calls is given here.

The inhibition is the share of the control response that was lost under treatment.

Sequence of Peroxisome proliferator-activated receptor alpha (Homo sapiens) (Q07869 whole entry, the tested form may be a part): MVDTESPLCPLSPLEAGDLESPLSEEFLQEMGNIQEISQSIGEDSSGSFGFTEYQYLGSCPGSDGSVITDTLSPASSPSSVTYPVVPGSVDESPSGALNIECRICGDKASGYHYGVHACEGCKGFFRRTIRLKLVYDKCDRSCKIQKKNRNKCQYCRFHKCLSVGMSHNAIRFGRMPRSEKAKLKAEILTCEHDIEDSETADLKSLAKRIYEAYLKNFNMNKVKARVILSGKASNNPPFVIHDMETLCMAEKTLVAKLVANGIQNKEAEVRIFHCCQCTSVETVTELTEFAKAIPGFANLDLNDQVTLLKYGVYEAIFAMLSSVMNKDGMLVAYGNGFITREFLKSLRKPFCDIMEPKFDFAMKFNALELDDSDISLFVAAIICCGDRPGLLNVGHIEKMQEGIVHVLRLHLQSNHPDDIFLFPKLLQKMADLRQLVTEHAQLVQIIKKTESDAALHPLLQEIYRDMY

As for `CC(C)(C)c1ccc(C(=O)NCc2ccc(NS(C)(=O)=O)cc2Cl)cc1`, the outcome in data set [1] and in data set [2] was inactive. Also, the values for the Activity (in data set [3]; with Mus musculus; in data set [5]) were 36%, 70% and 142%, respectively. For the same compound, in data set [4], the inhibition is 17.6%. The Drug metabolism result with Liver is “Metabolite_Notdetected”.
